# In the library only some 2.3% were active in any assay of this set; here they are far more common.
# TRPC4 inh – inhibitors of mouse TRPC4 channel; AID 2247; B-score at 10 µM; Q9QUQ5; actives 0.39% (n = 300,000); HEK293 TRPC4beta/mu-opioid, DAMGO-evoked Fluo4 calcium flux; stronger effect = lower value;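 active = B-score over 3 SD under the library average, no early fluorescence shift, positive overall ratio signal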
#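 Assay system: HEK293 cells with stable TRPC4beta plus mu-opioid receptor expression; Probe or stimulus: DAMGO in two steps, submaximal then maximal; Dosing: single-point compound dosing; Measured by: Fluo4 calcium-dye fluorescence, kinetic read; Read-out basis: B score from integrated Fluo4 fluorescence ratio.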
# TRPC4 PAM – allosterically enhances the mouse TRPC4 cation channel; Q9QUQ5; HEK293 TRPC4beta/mu-opioid, DAMGO EC20, Fluo-4 Ca2+ flux; stronger effect = higher value; B-score at 10 µM; actives 0.42% (n = 310,000);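 active = B-score of calcium response area above 5 SD of library B-scores, with initial fluorescence ratio within 5 SD of library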;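 note: B-score of integrated fluorescence ratio over time as area under calcium response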
# TRPC6 inh – inhibitors of mouse TRPC6 channel; HEK293-TRPC6, membrane potential dye, ACh-evoked depolarization; stronger effect = lower value; B-score at 10 µM; AID 2553; actives 1.1% (n = 310,000);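 active = B-score under library mean minus 3 SD, initial fluorescence not abnormally high, positive integrated signal ratio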;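 note: B-score derived from integrated fluorescence ratio over the kinetic read; more negative B-score means stronger inhibition of depolarization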
# Target sequence (Q61143 whole entry, looked up): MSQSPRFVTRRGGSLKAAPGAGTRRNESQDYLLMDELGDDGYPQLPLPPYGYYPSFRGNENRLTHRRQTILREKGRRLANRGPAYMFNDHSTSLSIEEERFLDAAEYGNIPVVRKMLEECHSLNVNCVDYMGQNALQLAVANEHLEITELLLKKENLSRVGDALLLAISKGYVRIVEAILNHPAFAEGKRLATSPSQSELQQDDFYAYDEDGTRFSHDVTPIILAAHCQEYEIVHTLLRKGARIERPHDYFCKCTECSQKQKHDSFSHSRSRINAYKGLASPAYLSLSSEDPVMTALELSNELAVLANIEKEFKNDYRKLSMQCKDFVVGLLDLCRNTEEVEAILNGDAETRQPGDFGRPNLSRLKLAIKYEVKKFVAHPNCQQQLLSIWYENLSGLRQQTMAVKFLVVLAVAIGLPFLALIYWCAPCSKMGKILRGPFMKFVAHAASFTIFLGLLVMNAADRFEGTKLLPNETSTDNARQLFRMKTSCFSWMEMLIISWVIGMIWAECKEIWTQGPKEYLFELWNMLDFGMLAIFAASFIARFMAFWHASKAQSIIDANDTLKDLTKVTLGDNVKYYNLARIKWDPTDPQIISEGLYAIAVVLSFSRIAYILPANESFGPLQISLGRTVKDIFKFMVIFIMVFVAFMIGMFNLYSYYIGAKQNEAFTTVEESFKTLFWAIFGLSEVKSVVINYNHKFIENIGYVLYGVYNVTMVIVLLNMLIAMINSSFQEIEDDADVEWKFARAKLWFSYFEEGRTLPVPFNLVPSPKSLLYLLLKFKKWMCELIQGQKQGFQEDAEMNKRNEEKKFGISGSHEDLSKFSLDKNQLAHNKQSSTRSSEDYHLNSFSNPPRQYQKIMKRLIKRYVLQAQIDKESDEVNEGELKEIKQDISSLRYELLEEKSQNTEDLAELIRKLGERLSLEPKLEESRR
# TRPC4 act – TRPC4 (mouse) channel activation | Q9QUQ5 | HEK293 TRPC4beta/mu-opioid, Fluo4 calcium fluorescence; stronger effect = higher value | B-score at 10 µM | AID 2237 | actives 0.49% (n = 310,000);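 active = B-score above 5 SD of library B-scores, and initial fluorescence ratio not above library mean plus 5 SD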;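 note: positive B-score marks a calcium rise read as TRPC4 activation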
#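 Assay system: HEK293 stable line with TRPC4beta plus mu-opioid receptor; schedule: 45 min room-temperature Fluo4 loading, 110 s read; technique: kinetic Fluo4 calcium fluorescence; evaluation: integrated baseline-normalised fluorescence ratio, converted to per-well B score; controls: buffer (low) and maximal DAMGO (high)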
# TRPC6 act – mouse TRPC6 channel activation. actives 0.13% (n = 310,000). AID 2550. Q61143. B-score at 10 µM. HEK293-TRPC6 membrane potential dye fluorescence; stronger effect = higher value;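 active = B-score of the integrated fluorescence ratio above library mean plus 3 SD, and starting fluorescence ratio within library mean plus 5 SD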;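 note: higher score means more depolarization so channel activation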
# * hit, by the source's call; i = inactive; . = not tested or not shown.
SMILES,TRPC4 inh,TRPC4 PAM,TRPC6 inh,TRPC4 act,TRPC6 act
Cc1cc(/C=N/NC(=O)c2cccc([N+](=O)[O-])c2)c(C)n1-c1ccc(Cl)cc1Cl,-6*,i,i,i,i
COCC(=O)Nc1nnc(SCC(=O)N2C(C)CCCC2C)s1 (stereo not drawn),i,i,i,i,i
CCOC(=O)c1ccc(NC(=S)N2CCSC2c2ccc(Cl)cc2)cc1 (stereo not drawn),i,20*,i,i,i
O=C(CSc1nnnn1C1CCCCC1)Nc1ccc(F)cc1,i,i,i,i,i
CC1CC(C)CN(CCCNC(=O)c2cn(C)c3ccc(S(=O)(=O)N4CCCC4)cc3c2=O)C1 (stereo not drawn),i,i,i,55*,i
N=c1c(C(=O)NCCc2ccccc2)cc2c(=O)n3ccccc3nc2n1CCCN1CCOCC1,i,i,i,i,i
CN(C)C(CNC(=O)c1ccc(C2SCCS2)cc1)c1ccccc1 (stereo not drawn),-5*,i,i,i,i
Cc1ccc(OCCn2c(C)nc3ccccc32)cc1,-6*,i,i,i,i
COC(=O)[C@]1(CC(C)C)N[C@H](c2ccc(-c3cccc(Cl)c3)cc2)[C@@H]2C(=O)N(C)C(=O)[C@@H]21,i,i,i,i,i
Cc1cccc(/C=N/NC(=O)NC2CCCCC2)c1,i,i,i,i,i
O=C(CSc1nnc(-c2ccc(Cl)cc2Cl)n1C1CCCCC1)NC1CCS(=O)(=O)C1 (stereo not drawn),-6*,i,i,i,i
COc1ccc(-c2cc(-c3ccccc3)nc(NN)n2)cc1OC,i,i,i,i,i
CCN(CC)CCn1c(=N)n(CC(O)COc2cccc(C)c2)c2ccccc21 (stereo not drawn),-5*,i,i,i,i
COC(=O)C1=CN(c2ccc(OC)cc2)C=C(C(=O)OC)C1c1cc(OC)c(OC)cc1OC,i,i,i,i,i
CC(C)(C)[C@@H]1C=C(C(=O)NCc2ccccc2)O[C@H](OCc2ccc(CO)cc2)C1,i,13*,i,i,i
CC(C)(C)OC(=O)NC(Cc1ccccc1)C(=O)O (stereo not drawn),i,i,i,i,i
COC(=O)[C@H](Cc1ccccc1)NC(=O)c1ccc2ccccc2n1,i,16*,i,i,i
Cc1ccc(CNC(=O)CSc2nc(=O)n3ccccc3n2)cc1,-6*,i,i,i,i
Fc1ccccc1COc1ccc(C(=S)N2CCCC2)cc1,i,i,i,i,i
S=C(NCCc1ccccc1)NCCc1ccccc1,i,i,i,i,i
O=C(NCc1cccnc1)C1CCCN(Cc2cnn(-c3ccccc3)c2-n2cccc2)C1 (stereo not drawn),i,i,i,87*,i
Cc1cccc(C(C)C)c1NC(=O)CN1C(=O)NC2(CCc3ccccc32)C1=O (stereo not drawn),i,i,i,i,i
CCOC(=O)C1=NNC(C(=O)c2ccc(Cl)cc2)C1c1ccccc1 (stereo not drawn),i,i,i,i,i
CCN1CCN(C(=O)c2cc(-c3ccc(Cl)s3)nc3ccccc23)CC1,i,18*,i,i,i
CC1CCCCN1S(=O)(=O)c1ccc(C(=O)Nc2sccc2C(N)=O)cc1 (stereo not drawn),i,11*,i,i,i
SMILES,TRPC4 inh,TRPC4 PAM,TRPC6 inh,TRPC4 act,TRPC6 act
CN1CCN(c2nc(-c3ccccc3)c3cc(Cl)ccc3n2)CC1,i,i,i,i,i
CN(CC(=O)Nc1ccccc1Cl)C(=O)c1ccc(COc2ccccc2)cc1,i,i,i,i,i
CCOC(=O)N1CCC(N(CCOC)C(=O)Nc2ccc(CC)cc2)CC1,i,i,i,i,i
CC(C)OCCCNS(=O)(=O)c1ccc2c(c1)oc(=O)n2C,i,i,i,i,i
CC(=O)NO,i,i,i,i,i
CN1CCN(CCC(=O)Nc2ccccc2)CC1,i,i,i,i,i
Cn1c(N)c(C(=O)COC(=O)CNS(=O)(=O)c2ccc(Cl)c(Cl)c2)c(=O)n(C)c1=O,-6*,i,i,i,i
CC(Oc1ccc(Br)cc1)C(=O)Nc1ccc(S(=O)(=O)N(C)C2CCN(C)CC2)cc1 (stereo not drawn),i,i,i,63*,i
Cc1csc2c(N3CCN(C(=O)c4ccc(C(C)(C)C)cc4)CC3)ncnc12,i,i,i,67*,i
CC1=C[C@@H](C)[C@@H](c2ccccc2)OC1=O,i,i,i,61*,i
O=c1cc(-c2ccccc2)c2cc(Cl)c(O)c(CN3CCOCC3)c2o1,i,i,i,i,i
COc1ccccc1N1CCN(C(=O)c2cc(-c3ccc(C)cc3)on2)CC1,i,i,i,i,i
CCOC(=O)C1=NN(C(=O)c2cccc(Br)c2)C(O)(C(C)(C)C)C1 (stereo not drawn),i,i,i,180*,i
O=c1c2ccccc2nc(SCc2ccccc2)n1CC1CCCO1 (stereo not drawn),-7*,i,i,i,i
C=CCn1c(SCC(=O)NC2(C#N)CCCCC2)nnc1-c1ccncc1,i,i,i,i,i
Cc1cc(N2CCCCCC2)nc2ccc(F)cc12,-6*,i,i,i,i
Nc1cc2c3c(cccc3c1)C(=O)N(CCN1CCCC1)C2=O,i,i,i,i,i
NC(=O)c1nsc(C(=O)N(Cc2ccco2)C(C(=O)NCC2CCCO2)c2ccc(O)cc2)c1N (stereo not drawn),i,i,i,i,i
Cc1ccc(-n2ncc3c(SCc4ccccn4)ncnc32)c(C)c1,i,i,i,i,i
CC(C)CCOc1ccc(C(=O)NCC(c2ccco2)N(C)C)cc1 (stereo not drawn),-7*,i,i,i,i
CCCN(CC(=O)Nc1ccccc1OC)C(=O)c1ccc(=O)[nH]c1,i,i,i,i,i
CCc1cccc(CC)c1NC(=S)NCC(c1cccnc1)N(C)C (stereo not drawn),i,i,i,79*,i
O=C(N/N=C/c1cccnc1)c1ccccc1OCc1ccc(Br)cc1,i,i,i,i,i
O=C(CCN1CCN(Cc2ccccc2)CC1)Nc1cccc(Br)c1,i,20*,i,i,i
CC(=O)n1cc([C@H]2C=C(C(=O)NCc3ccccc3)O[C@@H](OCc3ccc(CO)cc3)C2)c2ccccc21,i,i,i,244*,i
Cc1cc(C)c(C(=O)NCCCN2CCOCC2)c(C)c1,i,i,i,i,i
Fc1ccc(NC(=S)NCCc2ccccn2)cc1,i,i,i,213*,i
